Measured values as given in ChEMBL document CHEMBL1148783, “Selection of a respiratory syncytial virus fusion inhibitor clinical candidate, part 1: improving the pharmacokinetic profile using the structure-property relationship” (J Med Chem, 2007).

What was measured:
[1] = Cytotoxicity against HeLaM cells; type: cell-based, M-HeLa; details: human
[2] = Half life (24 to 96 hrs) in Sprague-Dawley rat lung; type: ADME, tissue-based
How it was run: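 Lung half-life came from IV-dosed male Sprague-Dawley rats (1 mg/kg, 10 min tail-vein infusion), with three animals per time point. Lungs were homogenized in water (1/9 w/v) and analyzed by LC-MS/MS, using the concentrations measured between 24 and 96 h post-dose.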

[3] = system: Respiratory syncytial virus; assay: Antiviral activity against RSV in HeLaM cells; type: functional, organism-based; details: human respiratory syncytial virus
How it was run: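 HeLaM epithelial-like cells infected with RSV with or without a range of compound concentrations, with virus, cell and cytotoxicity controls and ribavirin as reference in each test. After one week of incubation, viability was read by MTT and spectrophotometric OD. pEC50 was calculated from the OD values.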

[4] = Drug level in Sprague-Dawley rat lung after 4 hrs; type: ADME, tissue-based; details: read-out: Drug uptake
How it was run: (§1)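 Male Sprague-Dawley rats (250-300 g) were given a 10 min tail-vein infusion at a final dose of 1 mg/kg. Three rats per time point were killed at 4, 24, 96 and 168 h. Plasma was taken from EDTA blood, and lung was homogenized 1/9 w/v in demineralized water. Samples were stored at ≤-18 °C and quantified by a qualified LC-MS/MS method.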

[5] = Drug level in Sprague-Dawley rat lung after 24 hrs; type: ADME, tissue-based; details: read-out: Drug uptake; how it was run: as §1
[6] = Drug level in Sprague-Dawley rat lung after 96 hrs; type: ADME, tissue-based; details: read-out: Drug uptake; how it was run: as §1
[7] = Drug level in Sprague-Dawley rat plasma after 4 hrs; type: ADME, cell-free; details: read-out: Drug uptake; how it was run: as §1
[8] = Drug level in Sprague-Dawley rat plasma after 24 hrs; type: ADME, cell-free; details: read-out: Drug uptake; how it was run: as §1
[9] = Drug level in Sprague-Dawley rat lung after 168 hrs; type: ADME, tissue-based; details: read-out: Drug uptake; how it was run: as §1

| SMILES | CC50 [1] [µM] | half-life [2] [h] | EC50 [3] [µM] | also measured |
| --- | --- | --- | --- | --- |
| Cc1ccc(O)c(Cn2c(NC3CCN(CCN)CC3)nc3ccccc32)n1 | > 100 | 211 | 0.000316 | – |
| Cc1ccc(O)c(Cn2cnc3c(C)cccc32)n1 | – | – | – | concentration at 4 h [4]: 3.9 ng/mL |
| CNS(=O)(=O)CCCN1CCC(Nc2nc3c(C)cccc3n2Cc2nc(C)ccc2O)CC1 | 79.4 | 32 | 0.0501 | – |
| Cc1ccc(O)c(Cn2c(NC3CCN(CCC(N)=O)CC3)nc3c(C)cccc32)n1 | > 100 | 46 | 0.0501 | – |
| Cc1ccc(O)c(Cn2c(NC3CCN(CCC(=O)O)CC3)nc3c(C)cccc32)n1 | > 100 | – | 0.158 | – |
| Cc1ccc(O)c(Cn2c(NC3CCN(C)CC3)nc3c(C)cccc32)n1 | 50.1 | – | 0.158 | – |
| Cc1ccc(O)c(Cn2c(NC3CCN(CC(O)CN(C)C)CC3)nc3c(C)cccc32)n1 (stereo not drawn) | > 100 | 556 | 0.00316 | – |
| Cc1ccc(O)c(Cn2c(NC3CCN(CCO)CC3)nc3c(C)cccc32)n1 | > 100 | 29 | 0.02 | – |
| CC(=O)NCCNc1nc2c(C)cc(C)cc2n1Cc1nc(C)ccc1O | 12.6 | – | 5.01 | – |
| Cc1ccc(O)c(Cn2c(NC3CCN(CCN4CCOCC4)CC3)nc3c(C)cccc32)n1 | 63.1 | 35 | 0.158 | – |
| Cc1ccc(O)c(Cn2c(NC3CCN(CCC(C)C)CC3)nc3c(C)cccc32)n1 | > 100 | – | 0.631 | – |
| Cc1cc(C)c2nc(NCC(O)CO)n(Cc3nc(C)ccc3O)c2c1 (stereo not drawn) | 50.1 | < 24 | 0.0398 | – |
| Cc1cc(C)c2nc(NCCCN3CCN(C)CC3)n(Cc3nc(C)ccc3O)c2c1 | 50.1 | 80 | 0.0251 | – |
| Cc1cc(C)c2nc(NCCNc3ccccc3)n(Cc3nc(C)ccc3O)c2c1 | 3.16 | – | > 100 | – |
| Cc1cc(C)c2nc(NCCCN3CCOCC3)n(Cc3nc(C)ccc3O)c2c1 | 50.1 | 14 | 0.126 | – |
| Cc1cc(C)c2nc(NCCc3ccccc3)n(Cc3nc(C)ccc3O)c2c1 | 6.31 | – | > 100 | – |
| Cc1ccc(O)c(Cn2c(NC3CCN(CCN4CCCC4)CC3)nc3c(C)cccc32)n1 | 39.8 | 206 | 0.01 | – |
| CNCCCNc1nc2c(C)cc(C)cc2n1Cc1nc(C)ccc1O | 50.1 | 93 | 0.000631 | – |
| CCCCNc1nc2c(C)cc(C)cc2n1Cc1nc(C)ccc1O | 7.94 | – | > 100 | – |
| Cc1cc(C)c2nc(NCCCO)n(Cc3nc(C)ccc3O)c2c1 | 63.1 | – | 0.158 | – |
| Cc1cc(C)c2nc(NCCCN)n(Cc3nc(C)ccc3O)c2c1 | > 100 | 68 | 0.000251 | – |
| Cc1ccc(O)c(Cn2c(NC3CCN(CCCS(N)(=O)=O)CC3)nc3c(C)cccc32)n1 | > 100 | 57 | 0.0126 | – |
| Cc1ccc(O)c(Cn2c(NC3CCN(CC(O)C(C)(C)C)CC3)nc3c(C)cccc32)n1 (stereo not drawn) | 39.8 | – | 0.794 | – |
| NCCN1CCC(Nc2nc3ccccc3[nH]2)CC1 | – | – | – | concentration at 24 h [5]: 295 ng/mL; concentration at 96 h [6]: 83.7 ng/mL; concentration at 4 h [7]: 11.8 ng/mL; concentration at 4 h [4]: 247 ng/mL; concentration at 24 h [8]: 6.1 ng/mL; concentration at 168 h [9]: 37.8 ng/mL |
| Cc1ccc(O)c(Cn2c(NC3CCN(CCN)CC3)nc3c(C)cccc32)n1 [JNJ 2408068] | > 100 | 153 | 0.000251 | concentration at 24 h [5]: 559 ng/mL; concentration at 96 h [6]: 439 ng/mL; concentration at 4 h [7]: 0.97 ng/mL; concentration at 4 h [4]: 576 ng/mL; concentration at 24 h [8]: 0.33 ng/mL; concentration at 168 h [9]: 387 ng/mL |
